From ChEMBL document CHEMBL3286139, “Synthesis of α, β-unsaturated carbonyl based compounds as acetylcholinesterase and butyrylcholinesterase inhibitors: characterization, molecular modeling, QSAR studies and effect against amyloid β-induced cytotoxicity” (Eur J Med Chem, 2014)
Activity calls are given as the source filed them. No cut-off for these calls is given here.

How the values were obtained:
[1] = test system: Radical scavenging activity; assay: Antioxidant activity assessed as DPPH free radical scavenging activity; format: functional
[2] = Cytotoxicity against rat PC12 cells at 0.01 to 100 uM after 24 hrs by MTT assay; format: cell-based; settings: pc-12, 24 h
Procedure, shortened: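 PC12 cells kept in RPMI-1640 with 10% heat-inactivated FBS and 1% penicillin-streptomycin at 37°C, 5% CO2. Seeded 1×10^4 cells/well, exposed to compound (0.01-100 μM) for 24 h. MTT (2.0 mg/ml) added for 4 h at 37°C, formazan dissolved in DMSO, read at 570/630 nm. Viability given as percent of control cultures.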

PC-12 = assay: Neuroprotective activity against amyloid beta (1 to 42)-induced cytotoxicity in rat PC12 cells at 0.01 to 100 uM pretreated for 24 hrs followed by addition of 25 uM amyloid beta (1 to 42) by MTT assay; format: functional, cell-based
Procedure, shortened: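 PC12 cells (RPMI-1640, 10% heat-inactivated FBS, 37°C, 5% CO2) pre-incubated with compound (0.01-100 μM) in serum-free medium for 24 h, then given 25 µM Aβ1-42. Untreated control lacked Aβ. Selegiline served as positive control. MTT 2.0 mg/ml for 4 h at 37°C, DMSO solubilization, 570/630 nm read. Mean percent viable cells versus untreated, mean ± SE, n=5.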

[3] = Neuroprotective activity against amyloid beta (1 to 42)-induced cytotoxicity in rat PC12 cells at 100 uM pretreated for 24 hrs followed by addition of 25 uM amyloid beta (1 to 42) by MTT assay; format: functional, PC-12
Procedure, shortened: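 PC12 cells in RPMI-1640/10% heat-inactivated FBS, 37°C, 5% CO2, seeded 1×10^4 cells/well. Compound pre-incubation 24 h in serum-free medium, then 25 µM Aβ1-42 added; selegiline as positive control. MTT 2.0 mg/ml, 4 h at 37°C, formazan dissolved in DMSO, read 570/630 nm. Viability as % of untreated cells, mean ± SE, n=5.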

With `CN(C)c1ccc(/C=C2/CCC/C(=C\c3ccc(N(C)C)cc3[N+](=O)[O-])C2=O)c([N+](=O)[O-])c1` the IC50 [1] was 32.5 µM, the Activity [2] was “Non-toxic” and the Activity (PC-12) was “Active”.
With `CCOC(OCC)c1ccc(/C=C2\CN(Cc3ccccc3)C/C(=C\c3ccc(C(OCC)OCC)cc3)C2=O)cc1` the IC50 [1] was 28.2 µM, the Activity [2] was “Non-toxic” and the Activity (PC-12) was “inactive”.
In the case of `CCOC(OCC)c1ccc(/C=C2\CC/C(=C\c3ccc(C(OCC)OCC)cc3)C2=O)cc1`, the Activity [2] is reported as “Non-toxic” and the Activity (PC-12) is reported as “inactive”.
For `CN(C)c1ccc(/C=C2\CC/C(=C\c3ccc(N(C)C)cc3[N+](=O)[O-])C2=O)c([N+](=O)[O-])c1`, the IC50 [1] was 47.8 µM, the Activity [2] was “Non-toxic” and the Activity (PC-12) was “Active”.
In the case of `O=C1/C(=C\c2ccc(N3CCCC3)cc2)CN(Cc2ccccc2)C/C1=C\c1ccc(N2CCCC2)cc1`, the IC50 [1] is reported as > 50 µM, the Activity [2] is reported as “Non-toxic” and the Activity (PC-12) is reported as “inactive”.
With `CN(C)c1ccc(/C=C2\CCc3ccccc3C2=O)c([N+](=O)[O-])c1` the IC50 [1] was 23 µM, the Activity [2] was “Non-toxic” and the Activity (PC-12) was “Active”. For the same molecule, the Activity [3] was “<=87%”.
With `CN(C)c1ccc(/C=C2/COC/C(=C\c3ccc(N(C)C)cc3[N+](=O)[O-])C2=O)c([N+](=O)[O-])c1` the IC50 [1] was 29.2 µM, the Activity [2] was “Non-toxic” and the Activity (PC-12) was “Active”.
In the case of `CCOC(OCC)c1ccc(/C=C/C(=O)C2CCc3ccccc3C2=O)cc1` (configuration not stated), the IC50 [1] is reported as > 50 µM, the Activity [2] is reported as “Non-toxic” and the Activity (PC-12) is reported as “inactive”.
For `O=C(/C=C/c1ccc(N2CCCC2)cc1)C1CCc2ccccc2C1=O` (configuration not stated), the IC50 [1] was 27.9 µM, the Activity [2] was “Non-toxic” and the Activity (PC-12) was “inactive”.
For `O=C1O[C@H]([C@@H](O)CO)C(O)=C1O` [ASCORBIC ACID], the IC50 [1] was 19.4 µM.
For `O=C1/C(=C\c2ccc(N3CCCC3)cc2)COC/C1=C\c1ccc(N2CCCC2)cc1`, the IC50 [1] was > 50 µM, the Activity [2] was “Non-toxic” and the Activity (PC-12) was “inactive”.
For `CN(C)c1ccc(/C=C2/CN(Cc3ccccc3)C/C(=C\c3ccc(N(C)C)cc3[N+](=O)[O-])C2=O)c([N+](=O)[O-])c1`, the IC50 [1] was > 50 µM, the Activity [2] was “Non-toxic” and the Activity (PC-12) was “Active”.
With `O=C1/C(=C/c2ccc(N3CCCC3)cc2)CCc2ccccc21` the IC50 [1] was 29.2 µM, the Activity [2] was “Non-toxic” and the Activity (PC-12) was “inactive”.
In the case of `O=C1/C(=C/c2ccc(N3CCCC3)cc2)Cc2ccccc21`, the IC50 [1] is reported as > 50 µM, the Activity [2] is reported as “Non-toxic” and the Activity (PC-12) is reported as “inactive”.
For `CCOC(OCC)c1ccc(/C=C2\Cc3ccccc3C2=O)cc1`, the IC50 [1] was 37.2 µM, the Activity [2] was “Non-toxic” and the Activity (PC-12) was “inactive”.
For `CN(C)c1ccc(/C=C/C(=O)/C=C/c2ccc(N(C)C)cc2[N+](=O)[O-])c([N+](=O)[O-])c1`, the IC50 [1] was > 50 µM, the Activity [2] was “Non-toxic” and the Activity (PC-12) was “Active”.
With `CCOC(OCC)c1ccc(/C=C2\CCc3ccccc3C2=O)cc1` the IC50 [1] was 39.5 µM, the Activity [2] was “Non-toxic” and the Activity (PC-12) was “inactive”.
In the case of `CN(C)c1ccc(/C=C2\Cc3ccccc3C2=O)c([N+](=O)[O-])c1`, the IC50 [1] is reported as > 50 µM, the Activity [2] is reported as “Non-toxic” and the Activity (PC-12) is reported as “Active”.
For `C#CCN(C)[C@H](C)Cc1ccccc1`, the Activity (PC-12) was “Active”.
In the case of `O=C1/C(=C\c2ccc(N3CCCC3)cc2)CCC/C1=C\c1ccc(N2CCCC2)cc1`, the IC50 [1] is reported as 31.3 µM, the Activity [2] is reported as “Non-toxic” and the Activity (PC-12) is reported as “inactive”.
For `O=C(/C=C/c1ccc(N2CCCC2)cc1)/C=C/c1ccc(N2CCCC2)cc1`, the IC50 [1] was > 50 µM, the Activity [2] was “Non-toxic” and the Activity (PC-12) was “inactive”.
In the case of `O=C1/C(=C/c2ccc(N3CCCC3)cc2)CC/C1=C\c1ccc(N2CCCC2)cc1`, the IC50 [1] is reported as > 50 µM, the Activity [2] is reported as “Non-toxic” and the Activity (PC-12) is reported as “inactive”.
For `O=C1/C(=C\c2ccc(N3CCCC3)cc2)CNC/C1=C\c1ccc(N2CCCC2)cc1`, the IC50 [1] was 26.9 µM, the Activity [2] was “Non-toxic” and the Activity (PC-12) was “inactive”.
In the case of `CN1C/C(=C/c2ccc(N(C)C)cc2[N+](=O)[O-])C(=O)/C(=C/c2ccc(N(C)C)cc2[N+](=O)[O-])C1`, the IC50 [1] is reported as 18.4 µM, the Activity [2] is reported as “Non-toxic” and the Activity (PC-12) is reported as “Active”. The Activity [3] was “<=87%”.
With `CCOC(OCC)c1ccc(/C=C/C(=O)/C=C/c2ccc(C(OCC)OCC)cc2)cc1` the IC50 [1] was > 50 µM, the Activity [2] was “Non-toxic” and the Activity (PC-12) was “inactive”.
For `CN(C)c1ccc(/C=C2/CNC/C(=C\c3ccc(N(C)C)cc3[N+](=O)[O-])C2=O)c([N+](=O)[O-])c1`, the IC50 [1] was 25.7 µM, the Activity [2] was “Non-toxic” and the Activity (PC-12) was “Active”. The Activity [3] was “<=87%”.
With `CN(C)c1ccc(/C=C/C(=O)C2CCc3ccccc3C2=O)c([N+](=O)[O-])c1` (configuration not stated) the IC50 [1] was 49.1 µM, the Activity [2] was “Non-toxic” and the Activity (PC-12) was “Active”.
With `CN1C/C(=C/c2ccc(N3CCCC3)cc2)C(=O)/C(=C/c2ccc(N3CCCC3)cc2)C1` the IC50 [1] was 43.3 µM, the Activity [2] was “Non-toxic” and the Activity (PC-12) was “inactive”.
With `CCOC(OCC)c1ccc(/C=C2\COC/C(=C\c3ccc(C(OCC)OCC)cc3)C2=O)cc1` the IC50 [1] was 29.3 µM, the Activity [2] was “Non-toxic” and the Activity (PC-12) was “inactive”.
With `CCOC(OCC)c1ccc(/C=C2\CNC/C(=C\c3ccc(C(OCC)OCC)cc3)C2=O)cc1` the IC50 [1] was 19.3 µM, the Activity [2] was “Non-toxic” and the Activity (PC-12) was “Active”. The Activity [3] was “<=87%”.
For `CCOC(OCC)c1ccc(/C=C2\CCC/C(=C\c3ccc(C(OCC)OCC)cc3)C2=O)cc1`, the IC50 [1] was 20.1 µM, the Activity [2] was “Non-toxic” and the Activity (PC-12) was “Active”. The Activity [3] was “<=87%”.
In the case of `CCOC(OCC)c1ccc(/C=C2\CN(C)C/C(=C\c3ccc(C(OCC)OCC)cc3)C2=O)cc1`, the IC50 [1] is reported as 20.4 µM, the Activity [2] is reported as “Non-toxic” and the Activity (PC-12) is reported as “Active”. The Activity [3] was “<=87%”.
